The results in this text go back to ChEMBL document CHEMBL3045766, “Potent nematicidal activity of phthalaldehyde, salicylaldehyde, and cinnamic aldehyde against Meloidogyne incognita” (J Agric Food Chem, 2013).

Assay [1] concerns Meloidogyne incognita. Kind of assay: Nematicidal activity against second-stage juveniles of Meloidogyne incognita (root-knot nematode) after 1 day by inverted microscopic analysis. The format is functional, organism-based. To be noted: 24 h. The procedure, abridged: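 Stocks in methanol, diluted with water/Tween; double-strength solutions mixed 1:1 with 25 J2 per well (methanol ≤1% final), covered, dark, 28 °C, 1 day. Controls: water and water/Tween 0.2%. Paralysis corrected for water-control mortality; five replicates, experiment run twice; EC50 from log-logistic nonlinear regression.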

The test system of assay [2] is Meloidogyne incognita. Kind of assay: Nematicidal activity against second-stage juveniles of Meloidogyne incognita (root-knot nematode) after 1 hr by inverted microscopic analysis. The format is functional. Put shortly: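 J2 motility assay: methanol stocks diluted in water/Tween, mixed 1:1 with 25 J2 per well (methanol ≤1% final), kept covered in dark at 28 °C; paralysis scored at 1 h over a concentration range to give EC100. Water and water/Tween 0.2% controls; five replicates, repeated twice.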

In assay [3] the target is T1, Collagen (Meloidogyne javanica) (UniProt O01945).
T1 sequence (whole entry): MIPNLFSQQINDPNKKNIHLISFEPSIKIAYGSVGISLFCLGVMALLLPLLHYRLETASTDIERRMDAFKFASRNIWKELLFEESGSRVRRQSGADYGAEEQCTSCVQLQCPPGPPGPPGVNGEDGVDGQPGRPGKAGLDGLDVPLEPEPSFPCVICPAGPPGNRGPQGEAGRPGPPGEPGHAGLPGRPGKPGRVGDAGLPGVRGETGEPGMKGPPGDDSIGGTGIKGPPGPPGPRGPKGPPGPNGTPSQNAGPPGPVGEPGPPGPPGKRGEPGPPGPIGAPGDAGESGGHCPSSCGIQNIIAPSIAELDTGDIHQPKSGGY
Kind of assay: Covalent binding to Meloidogyne javanica (root-knot nematode) collagen 3 assessed as compound-protein adduct formation at 1 mM by HPLC-ESI-MS analysis. Put shortly:
(§1)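 Aldehyde (final 1, 5 or 15 mM) incubated with probe peptide (0.5 mM) in 100 mM Tris-HCl pH 7.4, 25 °C, dark, 24 h, duplicate; stopped with TFA (0.1% final). Diluted in 0.1% TFA, analysed by HPLC-ESI-MS (C18, TFA water/acetonitrile gradient). Adducts quantified label-free as relative XIC peak area of each derivative versus sum of all derivatives; peptide-only control.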

The target of assay [4] is T1, Collagen (Meloidogyne javanica). The experiment in a line: Covalent binding to Meloidogyne javanica (root-knot nematode) collagen 3 assessed as compound-protein adduct formation at 5 mM by HPLC-ESI-MS analysis. Put shortly:
as §1

Assay [5] has as its system Meloidogyne incognita. The experiment in a line: Nematicidal activity against second-stage juveniles of Meloidogyne incognita (root-knot nematode) assessed as microscopic fracture on cuticle at […] by scanning electron microscopic analysis. Format: functional, organism-based. Put shortly:
(§2)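 J2 juveniles were exposed to the aldehyde, with untreated J2 as negative controls. They were postfixed in 1% osmium tetroxide in 0.1 M cacodylate buffer for 1 h, washed in distilled water, and frozen in slush nitrogen. They were then freeze-dried under vacuum overnight (−70 °C rising to room temperature), sputter-coated with 10 nm gold and imaged by secondary-electron SEM at 15 kV.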

For assay [6], the system named is Meloidogyne incognita. Kind of assay: Nematicidal activity against second-stage juveniles of Meloidogyne incognita (root-knot nematode) assessed as smooth/stretched cuticle at […] by scanning electron microscopic analysis. The format is functional, organism-based. Put shortly: as §2
Assay [7] concerns Meloidogyne incognita. The experiment in a line: Nematicidal activity against second-stage juveniles of Meloidogyne incognita (root-knot nematode) assessed as macroscopic fracture on cuticle at […] by scanning electron microscopic analysis. Format: functional, organism-based. The procedure, abridged: as §2
Assay [8] concerns the target T1, Collagen (Meloidogyne javanica). The experiment in a line: Covalent binding to Meloidogyne javanica (root-knot nematode) collagen 3 assessed as compound-protein adduct formation at 15 mM by HPLC-ESI-MS analysis. Put shortly:
as §1

≈ marks a conversion by molar mass, not a printed value. Calls of active or inactive are those of the source. No cut-off for these calls is given here.

By EC50 is commonly meant the concentration needed to bring the measured effect to its halfway point. On to `Oc1ccccc1O` [CATECHOL], for which the EC50 with Meloidogyne incognita [1] was more than 500 µg/mL. The EC100 in the assay with Meloidogyne incognita [2] is listed as more than 500 mg/L.
In the case of `COc1ccc(C=O)cc1OC` [3,4-DIMETHOXYBENZALDEHYDE], the Activity in assay [3] amounted to 65%; in assay [4] it was 70%. This molecule also had an EC50 in the assay with Meloidogyne incognita [1] of more than 1000 µg/mL. In addition, the EC100 in the assay with Meloidogyne incognita [2] was more than 1000 mg/L.
`COC(=O)c1ccccc1O` [METHYL SALICYLATE]: the EC50 in the assay on Meloidogyne incognita [1] is more than 1000 µg/mL. Moreover, the EC100 in the assay with Meloidogyne incognita [2] is listed as more than 1000 mg/L.
In the same order, the values of `CCCCCCCCCCCCCCCc1ccc(C=O)c(O)c1` are more than 1000 µg/mL and more than 1000 mg/L.
In the same order, the values of `O=CCc1ccccc1` [PHENYLACETALDEHYDE] are 167 µg/mL (≈ 1390 µM) and 1000 mg/L.
Regarding `O=Cc1cccc(O)c1` [3-HYDROXYBENZALDEHYDE], the EC50 with Meloidogyne incognita [1] was found to be 31 µg/mL (≈ 254 µM). This molecule showed an EC100 with Meloidogyne incognita [2] of more than 250 mg/L.
In the assay with Meloidogyne incognita [1], `COc1cc(C=O)ccc1O` [VANILLIN] yielded an EC50 of more than 1000 µg/mL. Moreover, the EC100 with Meloidogyne incognita [2] is more than 1000 mg/L.
The matching figures for `O=C(O)/C=C/c1ccccc1` [CINNAMIC ACID]: more than 250 µg/mL and more than 250 mg/L.
In the case of `C[C@@H]1O[C@@H](O[C@H]2C[C@@H](O)[C@]3(CO)[C@H]4[C@H](O)C[C@]5(C)[C@@H](C6=CC(=O)OC6)CC[C@]5(O)[C@@H]4CC[C@]3(O)C2)[C@H](O)[C@H](O)[C@H]1O` [OUABAIN], the EC50 in the assay with Meloidogyne incognita [1] is more than 1000 µg/mL. Besides, the EC100 with Meloidogyne incognita [2] is listed as more than 1000 mg/L.
For the molecule `O=Cc1ccco1` [FURFURAL], the EC50 in the assay with Meloidogyne incognita [1] came out at 8 µg/mL (≈ 83.3 µM). The molecule also gave an EC100 in the assay with Meloidogyne incognita [2] of 11 mg/L.
In the same order, the values of `CCc1ccc(O)c(C=O)c1` are 53 µg/mL (≈ 353 µM) and more than 100 mg/L.
In the same order, the values of `O=C/C=C\c1ccccc1` [CINNAMIC ALDEHYDE] are 12 µg/mL (≈ 90.8 µM) and more than 250 mg/L.
Molecule `O=Cc1ccccc1O[C@@H]1O[C@H](CO)[C@@H](O)[C@H](O)[C@H]1O` [HELICIN] registered an EC50 in the assay on Meloidogyne incognita [1] of more than 250 µg/mL. Moreover, the EC100 with Meloidogyne incognita [2] was more than 250 mg/L.
With `O=Cc1ccc2ccccc2c1` [2-NAPHTHALDEHYDE], the midpoint of the response in the assay on Meloidogyne incognita [1], the EC50, lay at 13 µg/mL (≈ 83.2 µM). The same molecule gave an EC100 with Meloidogyne incognita [2] of more than 75 mg/L.
Regarding `CCCCC/C=C/C=C/C=O`, the result in the assay on Meloidogyne incognita [5] was inactive. Also, the outcome in the assay on Meloidogyne incognita [6] and in the assay on Meloidogyne incognita [7] was Active. The midpoint of the response with Meloidogyne incognita [1], the EC50, lay at 12 µg/mL (≈ 78.8 µM). This molecule returned an EC100 in the assay with Meloidogyne incognita [2] of more than 20 mg/L.
Molecule `c1ccc([C@H]2CN3CCSC3=N2)cc1` [LEVAMISOLE] returned an EC50 in the assay with Meloidogyne incognita [1] of 4 µg/mL (≈ 19.6 µM). This molecule also gave an EC100 in the assay with Meloidogyne incognita [2] of more than 20 mg/L.
In the case of `Cn1c2cccc(=O)c-2nc2ccccc21` [PYOCYANIN], in the assay on Meloidogyne incognita [1], the EC50 was 72 µg/mL (≈ 342 µM). In addition, the EC100 in the assay on Meloidogyne incognita [2] was more than 250 mg/L.
As for `COc1ccccc1C=O` [2-METHOXYBENZALDEHYDE], the Activity in assay [3] was 74%; in assay [4], 77%. Further, the EC50 in the assay on Meloidogyne incognita [1] was more than 1000 µg/mL. Besides, the EC100 in the assay on Meloidogyne incognita [2] was more than 1000 mg/L.
`CC(C)=CCC/C(C)=C/C=O` [CITRAL] yielded an EC50 in the assay on Meloidogyne incognita [1] of 72 µg/mL (≈ 473 µM). In the assay with Meloidogyne incognita [2], this molecule yielded an EC100 of more than 250 mg/L.
`O=Cc1ccccc1[N+](=O)[O-]` [2-NITROBENZALDEHYDE] registered an EC50 in the assay with Meloidogyne incognita [1] of 120 µg/mL (≈ 794 µM). In the assay on Meloidogyne incognita [2], the EC100 is reported as more than 200 mg/L.
As for `O=Cc1cccc(C(=O)O)c1` [3-FORMYLBENZOIC ACID], in the assay with Meloidogyne incognita [1], the concentration for a half-maximal effect (EC50) was more than 1000 µg/mL. In the assay on Meloidogyne incognita [2], this molecule gave an EC100 of more than 1000 mg/L.
Regarding `CCOP(=O)(SC(C)CC)N1CCSC1=O` (configuration not stated) [FOSTHIAZATE], in the assay with Meloidogyne incognita [2], the EC100 stood at 3 mg/L.
`CC(=O)c1ccc2c(c1)OCO2` [3,4-METHYLENDIOXY ACETOPHENONE] gave an EC50 with Meloidogyne incognita [1] of more than 500 µg/mL. In the assay on Meloidogyne incognita [2], this molecule displayed an EC100 of more than 500 mg/L.
Regarding `O=Cc1cccc(C=O)c1` [ISOPHTHALIC DICARBOXALDEHYDE], the Activity was 1% in assay [3], 0% in assay [8] and 0% in assay [4]. In addition, in the assay on Meloidogyne incognita [1], the EC50 came out at 15 µg/mL (≈ 112 µM). For the same molecule, in the assay with Meloidogyne incognita [2], the EC100 was more than 100 mg/L.
`O=Cc1ccc(O)c(O)c1` [PROTOCATECHUALDEHYDE]: the Activity in assay [3] came to 72%; in assay [8], 73%; in assay [4], 89%. This molecule showed an EC50 in the assay on Meloidogyne incognita [1] of more than 1000 µg/mL. This molecule registered an EC100 with Meloidogyne incognita [2] of more than 1000 mg/L.
With `O=Cc1ccccc1O` [SALICYLADEHYDE], in the assay on Meloidogyne incognita [5], the outcome was inactive. The Activity in assay [3] was 61%; in assay [4] it was 57%. Also, the outcome in the assay with Meloidogyne incognita [6] and in the assay on Meloidogyne incognita [7] was Active. For the same molecule, the EC50 with Meloidogyne incognita [1] was determined as 11 µg/mL (≈ 90.1 µM). In the assay with Meloidogyne incognita [2], this molecule gave an EC100 of more than 25 mg/L.
Regarding `O=Cc1ccc2c(c1)OCO2` [PIPERONAL], the Activity in assay [3] amounted to 5%; in assay [4], 30%. This molecule also yielded an EC50 in the assay with Meloidogyne incognita [1] of 44 µg/mL (≈ 293 µM). This molecule registered an EC100 in the assay on Meloidogyne incognita [2] of more than 100 mg/L.
`O=Cc1ccccc1` [BENZALDEHYDE]: the Activity in assay [3] turned out to be 0%; in assay [8], 6%; in assay [4], 0%. The molecule further yielded an EC50 in the assay on Meloidogyne incognita [1] of more than 250 µg/mL. Moreover, the EC100 in the assay on Meloidogyne incognita [2] was more than 100 mg/L.
In the assay on Meloidogyne incognita [1], `O=Cc1ccc(O)cc1` [4-HYDROXYBENZALDEHYDE] registered an EC50 of 75 µg/mL (≈ 614 µM). The molecule further gave an EC100 in the assay with Meloidogyne incognita [2] of 500 mg/L.
Regarding `O=Cc1ccccc1C=O` [ORTHO-PHTHALALDEHYDE], the midpoint of the response in the assay on Meloidogyne incognita [1], the EC50, lay at 11 µg/mL (≈ 82 µM). Besides, in the assay on Meloidogyne incognita [2], the EC100 is recorded as more than 50 mg/L.
